The test system of assay [1] is HepG2. Briefly: Cytotoxicity against human HepG2 cells assessed as cellular growth at 50 uM incubated for 1 hr prior to TNF alpha stimulation measured after 48 hrs by SRB assay. The assay is classed as functional. Summed up:
(§1)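 HepG2 cells in DMEM with 10% FBS and penicillin/streptomycin were allowed to adhere 24 h, and a T0 plate was fixed. Compound was given for 1 h at 37 °C, with or without 20 ng/ml TNFα, then 48 h more. Cells were stained with 0.4% SRB for 30 min at RT, washed in 1% acetic acid, and solubilized in 10 mM Tris. OD read at 515 nm; one-way ANOVA.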

Assay [2] concerns HepG2. Briefly: Cytotoxicity against human HepG2 cells assessed as cellular growth at 50 uM after 48 hrs by SRB assay in absence of TNFalpha. The assay is classed as functional. The procedure, abridged:
as §1
(In SRB staining, fixed cells bind dye roughly in proportion to their protein.)

The test system of assay [3] is HepG2. As to the kind of experiment: Inhibition of TNFalpha-induced NFkappaB (unknown origin)-dependent transcriptional activity expressed in human HepG2 cells at 1 uM incubated for 1 hr prior to TNFalpha induction measured after 6 hrs by dual-luciferase reporter gene assay. The assay is classed as cell-based. The procedure, abridged:
(§2)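 HepG2 cells in DMEM with 10% FBS were lipofectamine-transfected with 10 ng/well pGL4.32 NF-κB-Luc plus Renilla control. Compound in DMSO was given in fresh medium for 1 h at 37 °C, then TNFα (final 20 ng/ml) for 6 h. Cells were lysed in passive lysis buffer. Firefly light units were normalized to Renilla; one-way ANOVA.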

The test system of assay [4] is HepG2. Briefly: Inhibition of TNFalpha-induced NFkappaB (unknown origin)-dependent transcriptional activity expressed in human HepG2 cells at 0.1 to 10 uM incubated for 1 hr prior to TNFalpha induction measured after 6 hrs by dual-luciferase reporter gene assay. The assay is classed as cell-based. The procedure, abridged:
as §2

The source made the active and inactive calls. The calls are words filed in the database; no cut-off is given here.

The values below come from ChEMBL document CHEMBL2311328, “Molecular docking and synthesis of novel quinazoline analogues as inhibitors of transcription factors NF-κB activation and their anti-cancer activities” (2013).

Turning to `c1ccc(CN2CCN(c3nc(-c4ccccc4)nc4ccccc34)CC2)cc1`, the Activity was found to be 13.7% in the assay with HepG2 [1] and 30.7% in the assay with HepG2 [2]. Moreover, in the assay on HepG2 [3], the inhibition entry is “Active”.
On the same counts, the results for `c1ccc(CN2CCN(c3ncnc4ccccc34)CC2)cc1` are -17.6%, -16.7% and “Active”.
The matching figures for `c1ccc(-c2nc(NCCc3ccc4c(c3)OCO4)c3ccccc3n2)cc1`: -46.8%, -30.7% and “Active”.
Turning to `Nc1ccc2ncnc(NCCc3ccc(Oc4ccccc4)cc3)c2c1`, the inhibition entry in the assay with HepG2 [4] was “Active”.
Turning to `c1ccc2c(NCCc3ccc4c(c3)OCO4)ncnc2c1`, the Activity in the assay on HepG2 [1] is given as -28.1%; in the assay with HepG2 [2] it was -20.1%. The inhibition entry in the assay with HepG2 [3] was “Active”.
With `Oc1ccc(CN2CCN(c3nc(-c4ccccc4)nc4ccccc34)CC2)cc1`, the Activity is -49.1% with HepG2 [1] and -37.6% in the assay on HepG2 [2]. Moreover, the inhibition result with HepG2 [3] was “Active”.
